# According to ChEMBL document CHEMBL4819032, “Structure-based design of highly selective 2,4,5-trisubstituted pyrimidine CDK9 inhibitors as anti-cancer agents” (Eur J Med Chem, 2021):
# Calls of active or inactive are those of the source. The rule behind the calls is not given here.
# Key:
# A2780 [1] = assay: Induction of cell cycle arrest in human A2780 cells assessed as accumulation at S phase at 0.5 uM after 24 hrs by propidium iodide staining based flow cytometric analysis (reference value: 20%); assay type: functional
# Method in brief: (§1)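 4 × 10⁵ A2780 cells cultured 24 h in medium alone or with varying inhibitor concentrations, harvested into hypotonic fluorochrome solution (0.1% sodium citrate, 0.1% Triton X-100, propidium iodide, 100 ug/ml RNase A), and DNA content analysed by flow cytometry. Representative of three independent experiments.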
# HCT-116 [2] = assay: Induction of apoptosis in human HCT-116 cells assessed as reduction in Mcl-1 protein expression at 5 uM after 6 to 12 hrs by Western blot analysis; assay type: functional, cell-based; settings: time 6-12 hrs
# A2780 [3] = assay: Induction of cell cycle arrest in human A2780 cells assessed as accumulation at G1/G0 phase at 2 uM after 24 hrs by propidium iodide staining based flow cytometric analysis (reference value: 56.7%); assay type: functional; method in brief: as §1
# A2780 [4] = assay: Induction of apoptosis in human A2780 cells assessed as late apoptotic cells at 1 uM after 24 hrs by Annexin V-FITC/PI staining based flow cytometric analysis (reference value: 2.8%); assay type: functional
# Method in brief: (§2)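 A2780 cells cultured 24 h in medium alone or with varying inhibitor concentrations, then stained with FITC-annexin V/PI per kit protocol and analysed by flow cytometry. Run in triplicate and repeated at least twice; significance by one-way ANOVA, p < 0.01.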
# A2780 [5] = assay: Induction of cell cycle arrest in human A2780 cells assessed as accumulation at pre-G1 phase at 0.5 uM after 24 hrs by propidium iodide staining based flow cytometric analysis (reference value: 1.2%); assay type: functional
# A2780 [6] = assay: Induction of apoptosis in human A2780 cells assessed as viable cells at 2 uM after 24 hrs by Annexin V-FITC/PI staining based flow cytometric analysis (reference value: 92%); assay type: functional; settings: read-out: Activity; method in brief: as §2
# HCT-116 [7] = assay: Induction of apoptosis in human HCT-116 cells assessed as increase in p21 protein expression at 0.5 to 5 uM after 24 hrs by Western blot analysis; assay type: functional, cell-based; settings: dose 0.5-5 µM
# Homo sapiens [8] = species on record: Homo sapiens; assay: Selectivity index, ratio of Ki for inhibition of recombinant human full length CDK9/Cyclin T1 to Ki for inhibition of recombinant human full length CDK7/Cyclin H
# A2780 [9] = assay: Induction of apoptosis in human A2780 cells assessed as necrotic cells at 2 uM after 24 hrs by Annexin V-FITC/PI staining based flow cytometric analysis (reference value: 3.6%); assay type: functional; method in brief: as §2
# HT-29 = assay: Growth inhibition of human HT-29 cells after 48 hrs by MTT assay; assay type: functional
# A2780 [10] = assay: Induction of apoptosis in human A2780 cells assessed as necrotic cells at 1 uM after 24 hrs by Annexin V-FITC/PI staining based flow cytometric analysis (reference value: 3.6%); assay type: functional; method in brief: as §2
# A2780 [11] = assay: Induction of cell cycle arrest in human A2780 cells assessed as accumulation at pre-G1 phase at 5 uM after 24 hrs by propidium iodide staining based flow cytometric analysis (reference value: 1.2%); assay type: functional
# A2780 [12] = assay: Induction of cell cycle arrest in human A2780 cells assessed as accumulation at pre-G1 phase at 1 uM after 24 hrs by propidium iodide staining based flow cytometric analysis (reference value: 1.2%); assay type: functional
# A2780 [13] = assay: Induction of cell cycle arrest in human A2780 cells assessed as accumulation at S phase at 1 uM after 24 hrs by propidium iodide staining based flow cytometric analysis (reference value: 20%); assay type: functional; method in brief: as §1
# A2780 [14] = assay: Induction of cell cycle arrest in human A2780 cells assessed as accumulation at G2/M phase at 0.5 uM after 24 hrs by propidium iodide staining based flow cytometric analysis (reference value: 21.6%); assay type: functional; method in brief: as §1
# [15] = molecular target: Cyclin-dependent kinase 9 (Homo sapiens) (UniProt P50750); assay: Inhibition of CDK9 in human A2780 cells assessed as reduction in RNAP2 phosphorylation at ser2 residues after 24 hrs by Western blot analysis; assay type: cell-based; settings: dose 0.5-5 µM
# A2780 [16] = assay: Induction of cell cycle arrest in human A2780 cells assessed as accumulation at G1/G0 phase at 1 uM after 24 hrs by propidium iodide staining based flow cytometric analysis (reference value: 56.7%); assay type: functional; method in brief: as §1
# A2780 [17] = assay: Induction of apoptosis in human A2780 cells assessed as reduction in Mcl-1 protein expression after 24 hrs by Western blot analysis; assay type: functional, cell-based; settings: dose 0.5-5 µM
# Method in brief: (§3)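 A2780 cells treated for 24 h over a concentration series, then lysates analysed by Western blotting.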
# A2780 [18] = assay: Induction of apoptosis in human A2780 cells assessed as increase in p21 protein expression at 0.5 to 5 uM after 24 hrs by Western blot analysis; assay type: functional, cell-based; settings: dose 0.5-5 µM; method in brief: as §3
# Homo sapiens [19] = species on record: Homo sapiens; assay: Selectivity index, ratio of Ki for inhibition of recombinant human full length […]
# [20] = Growth inhibition of patient derived CLL cells after 48 hrs by annexin V-FITC staining based flow cytometric analysis; assay type: functional; settings: Homo sapiens, CLL-CII
# Method in brief: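 Freshly isolated primary CLL cells (10⁶/mL) in RPMI with 10% foetal calf serum, L-glutamine, penicillin and streptomycin, 37 °C, 5% CO₂, exposed to inhibitor for 48 h. Cells labelled with CD19-APC and annexin V-FITC; apoptosis quantified by flow cytometry in CD19+ cells. LD50 is the concentration killing 50% of CLL cells.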
# [21] = molecular target: T1, Serine/threonine-protein kinase Nek2 (Homo sapiens) (UniProt P51955); assay: Inhibition of recombinant human full length NEK2 using myelin basic protein as substrate incubated for 40 mins by scintillation counting method
# T1 sequence (whole entry): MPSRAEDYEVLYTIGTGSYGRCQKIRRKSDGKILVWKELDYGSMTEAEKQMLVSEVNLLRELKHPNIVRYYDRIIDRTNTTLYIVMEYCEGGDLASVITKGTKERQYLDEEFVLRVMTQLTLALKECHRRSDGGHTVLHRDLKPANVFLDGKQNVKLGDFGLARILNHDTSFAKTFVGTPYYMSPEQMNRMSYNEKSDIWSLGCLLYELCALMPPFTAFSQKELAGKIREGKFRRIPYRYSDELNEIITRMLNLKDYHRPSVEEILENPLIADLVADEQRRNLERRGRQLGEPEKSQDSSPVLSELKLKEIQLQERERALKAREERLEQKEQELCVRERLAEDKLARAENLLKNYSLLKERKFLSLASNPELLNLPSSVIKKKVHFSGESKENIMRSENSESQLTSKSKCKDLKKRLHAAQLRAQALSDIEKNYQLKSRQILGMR
# Method in brief: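 The 60-kinase diversity panel was run as a radiometric assay with ATP at each kinase's Km(app). Compound was tested at one fixed concentration across all kinases.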
# A2780 [22] = assay: Induction of apoptosis in human A2780 cells assessed as late apoptotic cells at 2 uM after 24 hrs by Annexin V-FITC/PI staining based flow cytometric analysis (reference value: 2.8%); assay type: functional; method in brief: as §2
# A2780 [23] = assay: Induction of cell cycle arrest in human A2780 cells assessed as accumulation at G2/M phase at 1 uM after 24 hrs by propidium iodide staining based flow cytometric analysis (reference value: 21.6%); assay type: functional; method in brief: as §1
# HCT-116 [24] = assay: Induction of apoptosis in human HCT-116 cells assessed as increase in cleaved-PARP protein expression at 0.5 to 5 uM after 24 hrs by Western blot analysis; assay type: functional, cell-based; settings: dose 0.5-5 µM
# Sequence of Cyclin-dependent kinase 9 (Homo sapiens) (P50750 whole entry): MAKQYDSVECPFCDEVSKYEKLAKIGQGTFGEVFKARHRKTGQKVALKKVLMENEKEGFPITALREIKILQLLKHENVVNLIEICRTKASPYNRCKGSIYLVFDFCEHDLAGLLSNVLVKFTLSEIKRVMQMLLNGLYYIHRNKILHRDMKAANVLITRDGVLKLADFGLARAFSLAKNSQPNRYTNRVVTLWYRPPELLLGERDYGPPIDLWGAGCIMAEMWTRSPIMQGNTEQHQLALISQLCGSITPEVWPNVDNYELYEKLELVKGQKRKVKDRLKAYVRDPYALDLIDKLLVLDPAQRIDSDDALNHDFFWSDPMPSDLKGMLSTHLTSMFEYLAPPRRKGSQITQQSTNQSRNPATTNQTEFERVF
smiles,measurement,setting,value
CNc1nc(C)c(-c2nc(Nc3cccc(N4CCN5CCC4CC5)c3)ncc2C)s1,Activity,A2780 [1],15.3%
same,Activity,HCT-116 [2],Active
same,Activity,A2780 [3],24.3%
same,Activity,A2780 [4],13.1%
same,Activity,A2780 [5],2%
same,viability at 2 µM,A2780 [6],67.9%
same,Activity,HCT-116 [7],Active
same,Ratio Ki,Homo sapiens [8],> 50
same,Activity,A2780 [9],2.5%
same,GI50,HT-29,2100 nM
same,Activity,A2780 [10],3%
same,Activity,A2780 [11],34%
same,Activity,A2780 [12],6.5%
same,Activity,A2780 [13],7.6%
same,Activity,A2780 [14],22.2%
same,inhibition,[15],Dose-Dependent Effect
same,Activity,A2780 [16],50.5%
same,Activity,A2780 [17],Dose-Dependent Effect
same,Activity,A2780 [18],Active
same,Ratio Ki,Homo sapiens [19],100
same,GI50,[20],1500 nM
same,inhibition,[21],Active
same,Activity,A2780 [22],15.5%
same,Activity,A2780 [23],34.2%
same,Activity,HCT-116 [24],Active
